Laboratory results reported in ChEMBL document CHEMBL1121830, “Inhibitors of polyamine biosynthesis. 9. Effects of S-adenosyl-L-methionine analogues on mammalian aminopropyltransferases in vitro and polyamine biosynthesis in transformed lymphocytes” (1981).

Assays:
[1] = molecular target: T1, Spermidine synthase (Rattus norvegicus) (UniProt Q99MI5); assay: Compound was tested for its effect on rat prostatic spermidine synthase at 0.1 mM
T1 sequence (whole entry): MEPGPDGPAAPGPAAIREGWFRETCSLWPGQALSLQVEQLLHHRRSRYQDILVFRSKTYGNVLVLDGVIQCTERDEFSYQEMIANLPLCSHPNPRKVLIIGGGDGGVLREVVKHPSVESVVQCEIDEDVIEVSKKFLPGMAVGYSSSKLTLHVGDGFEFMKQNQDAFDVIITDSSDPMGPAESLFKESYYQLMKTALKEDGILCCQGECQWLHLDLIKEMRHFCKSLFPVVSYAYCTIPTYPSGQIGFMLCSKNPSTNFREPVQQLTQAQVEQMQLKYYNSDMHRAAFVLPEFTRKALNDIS
Method in brief: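 Rat prostate spermidine synthase preparation with 20 μM 14C-S-methyladenosylhomocysteamine and 1 mM putrescine, inhibitor at 0.1 mM. Incubation at 37 °C for 15 min; radiolabelled spermidine formed was measured.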

Mus musculus [2] = organism: Mus musculus; assay: Effect on spermidine polyamine accumulation in concanavalin A stimulated lymphocytes at 0.05 mM
[3] = test system: spermine synthase (Bos taurus); assay: Compound was tested for its effect on Bovine brain spermine synthase at 0.4 mM
Mus musculus [4] = organism: Mus musculus; assay: Effect of the addition of stimulated spermidine on the intracellular concentration in concanavalin A stimulated lymphocytes in the presence of compound (0.5 mM) and spermine (50 uM) at 48 hours
Mus musculus [5] = organism: Mus musculus; assay: Effect of the addition of stimulated spermidine on the intracellular concentration in concanavalin A stimulated lymphocytes in the presence of compound (0.5 mM) and putrescine (50 uM) at 48 hours
[6] = molecular target: T1, Spermidine synthase (Rattus norvegicus); assay: Substrate activity for Prostatic spermidine synthase product formation in rat
Method in brief: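 Substrate test: 0.13 mM S-methyladenosylhomocysteamine or analogue with 0.6 mM [14C]putrescine (spermidine synthase) or [14C]spermidine (spermine synthase). Enzyme was 1.57 mg rat ventral prostate soluble supernatant protein or 0.09 mg enzyme purified 30-fold from bovine brain soluble fraction. Incubated 20 min at 37 °C, stopped with perchloric acid, and labelled polyamines measured by paper electrophoresis.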

Mus musculus [7] = organism: Mus musculus; assay: Effect of the addition of stimulated putrescine on the intracellular concentration in concanavalin A stimulated lymphocytes in the absence of compound at 48 hours
Mus musculus [8] = organism: Mus musculus; assay: Effect on putrescine polyamine accumulation in concanavalin A stimulated lymphocytes at 0.05 mM
[9] = test system: spermine synthase (Bos taurus); assay: Compound was tested for its effect on Bovine brain spermine synthase at 1.0 mM
Mus musculus [10] = organism: Mus musculus; assay: Effect on putrescine polyamine accumulation in concanavalin A stimulated lymphocytes at 0.10 mM
Mus musculus [11] = organism: Mus musculus; assay: Effect of the addition of stimulated spermine (50 uM) on the intracellular concentration in concanavalin A stimulated lymphocytes in the absence of compound at 48 hours
Mus musculus [12] = organism: Mus musculus; assay: Effect of the addition of stimulated spermine on the intracellular concentration in concanavalin A stimulated lymphocytes in the absence of compound at 24 hours
[13] = test system: spermine synthase (Bos taurus); assay: Compound was tested for its effect on Bovine brain spermine synthase at 0.01 mM
[14] = test system: spermine synthase (Bos taurus); assay: Compound was tested for its effect on Bovine brain spermine synthase at 0.1 mM
Mus musculus [15] = organism: Mus musculus; assay: Effect of the addition of stimulated spermidine on the intracellular concentration in concanavalin A stimulated lymphocytes in the presence of spermine (50 uM) at 48 hours
Mus musculus [16] = organism: Mus musculus; assay: Effect on spermidine polyamine accumulation in concanavalin A stimulated lymphocytes at 0.10 mM
Mus musculus [17] = organism: Mus musculus; assay: Effect of the addition of stimulated spermine on the intracellular concentration in concanavalin A stimulated lymphocytes in the absence of compound at 48 hours
Mus musculus [18] = organism: Mus musculus; assay: Effect on spermidine polyamine accumulation in concanavalin A stimulated lymphocytes at 0.02 mM
Mus musculus [19] = organism: Mus musculus; assay: Effect on putrescine polyamine accumulation in concanavalin A stimulated lymphocytes at 0.20 mM
Mus musculus [20] = organism: Mus musculus; assay: Effect of the addition of stimulated spermidine on the intracellular concentration in concanavalin A stimulated lymphocytes in the presence of compound (0.5 mM) at 48 hours
Mus musculus [21] = organism: Mus musculus; assay: Effect of the addition of stimulated spermidine on the intracellular concentration in concanavalin A stimulated lymphocytes in the presence of compound (0.5 mM) at 24 hours
[22] = test system: Spermine synthase (Rattus norvegicus); assay: Substrate activity for Prostatic spermine synthase product formation in rat
Mus musculus [23] = organism: Mus musculus; assay: Effect on putrescine polyamine accumulation in concanavalin A stimulated lymphocytes at 0.35 mM
[24] = test system: spermine synthase (Rattus norvegicus); assay: Compound was tested for its effect on rat prostatic spermine synthase at 0.1 mM
Mus musculus [25] = organism: Mus musculus; assay: Effect of the addition of stimulated spermidine on the intracellular concentration in concanavalin A stimulated lymphocytes in the presence of compound (0.5 mM) and spermidine (50 uM) at 48 hours
Mus musculus [26] = organism: Mus musculus; assay: Effect of the addition of stimulated spermidine on the intracellular concentration in concanavalin A stimulated lymphocytes in the presence of spermidine (50 uM) at 48 hours
Mus musculus [27] = organism: Mus musculus; assay: Effect on putrescine polyamine accumulation in concanavalin A stimulated lymphocytes at 0.02 mM
Mus musculus [28] = organism: Mus musculus; assay: Effect of the addition of stimulated spermidine on the intracellular concentration in concanavalin A stimulated lymphocytes in the absence of compound at 48 hours
[29] = molecular target: T1, Spermidine synthase (Rattus norvegicus); assay: Substrate activity for the Bovine brain spermidine synthase product formation; conditions: Bos taurus; target entry is the homologue from another species
Mus musculus [30] = organism: Mus musculus; assay: Effect on putrescine polyamine accumulation in concanavalin A stimulated lymphocytes at 0.50 mM

CC(N)CC[S+](C)C[C@H]1O[C@@H](n2cnc3c(N)ncnc32)[C@H](O)[C@@H]1O.[I-] (stereo not given in full)
Activity [1]: 76% | Level (Mus musculus [2]): 39.8 pmol/g DNA | Activity [3]: 58% | Polyamine (Mus musculus [4]): 20 pM/g | Polyamine (Mus musculus [5]): 21.7 pmol/g | Activity [6]: 56 pmol/min | Polyamine (Mus musculus [7]): 13.3 pmol/g | Level (Mus musculus [8]): 11 pmol/g DNA | Activity [9]: 23% | Level (Mus musculus [10]): 8.9 pmol/g DNA | Polyamine (Mus musculus [11]): 98.2 pM/g | Polyamine (Mus musculus [12]): 38.6 pmol/g | Activity [13]: 102% | Activity [14]: 88% | Polyamine (Mus musculus [15]): 38.2 pmol/g | Level (Mus musculus [16]): 38.7 pmol/g DNA | Polyamine (Mus musculus [17]): 59.8 pmol/g | Level (Mus musculus [18]): 67.3 pmol/g DNA | Level (Mus musculus [19]): 6.8 pmol/g DNA | Polyamine (Mus musculus [20]): 19.3 pmol/g | Polyamine (Mus musculus [21]): 17.5 pmol/g | Activity [22]: 0% | Level (Mus musculus [23]): 4.2 pmol/g DNA | Activity [24]: 66% | Polyamine (Mus musculus [25]): 26.2 pmol/g | Polyamine (Mus musculus [26]): 157 pmol/g | Level (Mus musculus [27]): 17.8 pmol/g DNA | Polyamine (Mus musculus [28]): 90.5 pmol/g | Activity [29]: 25 pmol/min | Level (Mus musculus [30]): 3.5 pmol/g DNA
